# Hits are enriched below; roughly 1.7% of the tested compounds scored in any of these assays.
# ARNT TACC3 PPI: disruptors of human ARNT/TACC3 interaction; AlphaScreen His-ARNT PAS-B/GST-TACC3 binding, luminescence; TACC3 fragment carries E629A point mutation; inhibition, % at 9.99 µM; 390,000 compounds, 0.66% hits; AID 623870;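 active = mean inhibition of replicates at least 50% and at least half of replicates each reaching 50%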;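 also: 0% = complete ARNT plus TACC3 wells and 100% = ARNT alone without TACC3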
# CFTR F508del cor: correctors of CFTR F508del function in bronchial epithelial cells | CFBE cells, YFP halide quenching; stimulated with forskolin plus potentiator P3; % fluorescence drop versus neutral controls | activity (quench increase), % at 7.58 µM | 350,000 compounds, 0.36% hits;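 active = mean added fluorescence quench of at least 8% versus neutral control, with both replicates also reaching 8%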;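 also: cells transiently co-express mutant CFTR-F508del with the halide-sensitive YFP; corrector assay measuring rescue of mutant channel to the surface after 24 h compound exposure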
# CAL PDZ FP-1: blocks peptide binding to human CAL PDZ domain; Q9HD26; purified CAL PDZ, TMR-peptide fluorescence polarization, 1 h; inhibition, % at 20 µM; 330,000 compounds, 0.02% hits;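 active = highest replicate inhibition of at least 40%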;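 also: plate controls were DMSO neutral control wells for no effect and unlabeled competitor peptide control wells for full effect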
#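 System: purified tagged CAL PDZ domain construct (CerCALP). Schedule: 1 h incubation at room temperature before polarization reading. Medium: 25 mM sodium phosphate pH 7.4, 150 mM NaCl, TCEP, IgG, Thesit. Read-out: percent inhibition from loss of millipolarization. Measured by: FP readout, S and P plane fluorescence. Probe or stimulus: fluorescent TMR peptide probe.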
# CAL PDZ FP-2: CAL PDZ (human) peptide binding inhibition; Q9HD26; AID 602252; purified CAL PDZ, TMR-peptide fluorescence polarization, 1 h; 300,000 compounds, 0.92% hits; inhibition, % at 24.9 µM;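 active = mean inhibition of at least 30% with at least half of replicates also reaching 30%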;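 also: 0% = DMSO neutral control and 100% = excess unlabeled competitor peptide PRC23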
# miR122 inh: blocks miR-122 activity in Huh7 sensor cells. Huh7 miR-122 Renilla luciferase sensor, 48 h; neutral wells = 0, positive control = 100. activation (reporter increase), % at 12.5 µM. 340,000 compounds, 0.3% hits;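 active = mean replicate activation score at least 90 and every replicate individually at or above 90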;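 also: higher luciferase means less miR-122 activity so hits act as miR-122 inhibitors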
# PGC1a acetyl inh: lowers PGC1a acetylation signal in U2OS cells; AlphaScreen anti-acetyl-lysine; with virally co-expressed GCN5 acetyltransferase; AID 651687; inhibition, % at 15.6 µM; 350,000 compounds, 0.17% hits;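 active = every replicate shows inhibition of at least 40%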;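 also: 0% = neutral control wells and 100% = positive control wells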
# * = called active by the depositor; u = inconclusive; x = not tested or not shown; ! = not confirmed by another sample; [ ] = another dose, or the depositor's remark.
SMILES,ARNT TACC3 PPI,CFTR F508del cor,CAL PDZ FP-1,CAL PDZ FP-2,miR122 inh,PGC1a acetyl inh
C[C@@H]1CN([C@H](C)CO)C(=O)c2cc(N(C)C)ccc2O[C@H]1CN(C)Cc1ccc(C(=O)Nc2ccccc2N)cc1,x,2,x,x,112*[16.7 µM],3
CCC(=O)N1Cc2cc(C(=O)N3CCN(C)CC3)nc(-c3cccc(-c4cccnc4)c3)c2[C@H]1CCO,x,-5,x,x,x,-12
Cc1cc(C(=O)Nc2cccc3c2O[C@@H](CN(C)Cc2ccc(C(F)(F)F)cc2)[C@H](C)CN([C@H](C)CO)C3=O)n(C)n1,4,-1,x,x,127*[16.7 µM],7
C[C@H](CO)N1C[C@H](C)[C@H](CN(C)C(=O)Nc2ccc(F)cc2)OCCCC[C@H](C)Oc2ccc(NS(=O)(=O)c3ccc(Cl)cc3)cc2C1=O,-6,1,x,x,-3[16.7 µM],6
CCN(CC)CCCNC(=O)c1cn(CC(C)C)c(=O)c2c1c1ccccc1n2C,6,-2,-1,50*,-2,-4
CCCNC(=O)Nc1ccc2c(c1)OC[C@@H](C)N(C(C)=O)C[C@H](C)[C@@H](OC)CN(C)C2=O,9,2,x,x,x,-12
C[C@@H]1CN([C@H](C)CO)C(=O)c2cc(NC(=O)Cn3cnnn3)ccc2O[C@H]1CN(C)Cc1ccc(C(F)(F)F)cc1,4,2,x,x,-7[16.7 µM],6
NC(=S)NN=C1CCC(C2CCCCC2)CC1 (stereo unspecified),7,5,0,-4,x,10
O=C(NNc1ccccc1)/C(=C\c1cccnc1)NC(=O)c1ccccc1,-3,-1,0,73*,x,13
CCOc1ccccc1NC(=O)Cn1nnc(C(=O)NCc2ccco2)c1N,-5,x,-2,7,136*,x
O=[N+]([O-])c1ccc(-c2cn(-c3ccc(Cl)cc3)cn2)cc1,x,-1,x,x,x,x
O=C(N/N=C/c1cccs1)c1ccc(NC(=O)c2ccccc2Cl)cc1,x,x,-6,0,x,x
COc1ccc(-n2nnc3c(SCC(=O)N4CCCc5ccccc54)ncnc32)cc1,-3,0,15,60*,-8,33
Cc1ccc(S(=O)(=O)N2CCC(C(=O)OCC(=O)Nc3cc(S(C)(=O)=O)ccc3Cl)CC2)cc1C,-6,0,6,40*,-6,14
COc1cccc(C2c3c(oc4ccccc4c3=O)C(=O)N2Cc2ccco2)c1 (stereo unspecified),47*,0,0,7,3,-31
C[C@H]1CN([C@@H](C)CO)C(=O)c2cc(NC(=O)Nc3ccc4c(c3)OCO4)ccc2O[C@@H]1CN(C)S(=O)(=O)c1cccs1,x,6,x,x,-1[16.7 µM],5
CC(C)(C)S(=O)(=O)c1cnc(-c2cnccn2)nc1N,6,u,-1,x,4,6
COCCN=c1scc(-c2cccs2)n1/N=C/c1ccc(O)c(O)c1O,64*,-1,-3,1,x,x
Cc1cc(C(=O)CN2CCN(CC(=O)Nc3ccc(F)cc3)CC2)c(C)n1C1CC1,x,23*,-1,-3,x,x
CN(CC(=O)Nc1ccc(F)cc1)C(=O)c1cn(-c2ccccc2)nc1-c1cccs1,-10,4,-1,31*,1,6
O=C(C[C@H]1CC[C@H]2[C@@H](COC[C@H](O)CN2C(=O)Nc2ccc(Cl)c(Cl)c2)O1)NCc1ccc(Cl)cc1,-2,4,x,x,-8[16.7 µM],0
O=C1Nc2ccc([N+](=O)[O-])cc2OC1CCN1CCN(Cc2ccccc2)CC1 (stereo unspecified),-16,1,-2,-3,x,-6
O=C(Cc1ccccc1)OCC(=O)c1cccc([N+](=O)[O-])c1,2,2,0,47*,-10,6
NS(=O)(=O)c1ccc(N=Nc2c[nH]c(=O)c(O)c2)cc1,52*,1,x,-9,-6,34
Cc1ccc(-n2[nH]c(C)c(C=NCc3ccncc3)c2=O)cc1,16,1,0,8,-6,-6
SMILES,ARNT TACC3 PPI,CFTR F508del cor,CAL PDZ FP-1,CAL PDZ FP-2,miR122 inh,PGC1a acetyl inh
CCCNC(=O)N1CC2(CCN(Cc3cccc(F)c3)CC2)c2c([nH]c3cc(OC)ccc23)[C@@H]1CO,x,2,x,x,x,x
CCN(C(C)=O)c1cnc(C=NNC(N)=S)c2ccccc12,86*,3,0,-3,4,5
C[n+]1c2cc(N)ccc2cc2ccc(N)cc21,28*!,62*,8,1,1,21
Cc1cc2nc(/C(C#N)=C/c3ccncc3)[nH]c2cc1C,5,-2,15,107*,43,-39
O=C(NNC(=O)c1n[nH]c(=O)c2ccccc12)c1ccc(Br)cc1,-6,-2,-1,109*,13,-7
O=C(Cc1ccccn1)NCC[C@H]1CC[C@@H](NC(=O)Nc2ccc(C(F)(F)F)cc2)[C@@H](CO)O1,0,31*,x,x,x,102*
COc1cc(OC)c2c(-c3ccccc3)cc(=O)oc2c1C(CCN1CCOCC1)c1ccc(N(C)C)cc1 (stereo unspecified),40,4,0,7,59,3
O=C(NCCCn1ccnc1)c1cccc(S(=O)(=O)Nc2ccc(Br)cc2)c1,6,3,-2,-3,72,-7
COc1ccc(S(=O)(=O)Nc2cccc3c2O[C@@H](CN(C)C(=O)NC(C)C)[C@@H](C)CN([C@H](C)CO)C3=O)cc1,-2,0,x,x,3[16.7 µM],1
Cc1noc(C)c1S(=O)(=O)Nc1ccc2c(c1)C(=O)N([C@@H](C)CO)C[C@H](C)[C@@H](CN(C)S(=O)(=O)c1ccc(F)cc1)O2,x,-2,x,x,2[16.7 µM],1
COc1cccc(C#Cc2ccc3c(c2)[C@H]2[C@H](CCN2C(=O)c2ccc4c(c2)OCO4)[C@@H](CO)N3)c1,x,-1,x,x,x,-8
C[C@H](CO)N1C[C@H](C)[C@@H](CN(C)C(=O)C2CC2)Oc2cc(-c3ccc(F)cc3)ccc2S1(=O)=O,x,-2,x,x,28[16.7 µM],5
CCOC(=O)C1(Cc2ccc(Cl)cc2)CCN(C(=O)CCc2cnccn2)CC1,-4,2,1,-1,-5,-9
Nn1c(SCC(=O)Nc2cccc(S(N)(=O)=O)c2)nnc1C1CC1,0,1,0,70*,x,x
C[C@@H]1CN([C@@H](C)CO)C(=O)c2cc(NC(=O)c3ccccc3)ccc2O[C@@H](C)CCCCO[C@@H]1CN(C)C(=O)Nc1cccc2ccccc12,4,-2,x,x,-9[16.7 µM],9
COc1cc(C)c(S(=O)(=O)NOCc2ccc([N+](=O)[O-])cc2)c(C)c1C,18,2,1,-1,323*,-2
COC(CNC(=O)[C@H](Cc1ccccc1)N1Cc2ccccc2C1=O)OC,-6,8.5*,0,3,3,4
COc1cccc(C2c3[nH]c4ccccc4c3CCN2Cc2ncc[nH]2)c1 (stereo unspecified),53*,0,0,-3,6,-12
O=C(NNS(=O)(=O)c1ccc(F)cc1)C1CC(c2cccnc2)=NO1 (stereo unspecified),-1,-1,0,74*,-3,31
COc1cc(OC)c(C(=O)Nc2cccc3ccccc23)cc1OC,-11,-1,-2,33*,-2,-2
CCCC(=O)NC(c1ccco1)c1cc(Cl)c2cccnc2c1O (stereo unspecified),1,x,0,-4,2,12
Nc1ccccc1-n1cccc1,-11,-2,0,31*,0,1
CN(C)CC#Cc1ccc([C@@H]2[C@@H](CO)N3CCCCN(C(=O)C4CCC4)C[C@@H]23)cc1,-7,1,x,x,6[16.7 µM],2
